Results from ChEMBL document CHEMBL1122578, “A colon-specific drug-delivery system based on drug glycosides and the glycosidases of colonic bacteria” (J Med Chem, 1984).

Key:
Format in all cases: functional, organism-based
[1] = tested on: Rattus norvegicus; test: Recovery of steroid from small intestine at 6 hr after administration of 7.5 mg of the compound
Method in brief: (§1)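 Male Sprague-Dawley rats (ca. 250 g), fasted 16 h, water withdrawn ≥30 min before dosing; glucoside 7.5 mg by gastric intubation in 0.5 mL water/95% EtOH (3:1). Killed by CO2 then thoracotomy at 3–6 h; small intestine and cecum removed. Contents (MeOH) and tissues (0.01 M KH2PO4) homogenized with internal-standard steroid, centrifuged, filtered, quantified by C-18 HPLC-UV (MeOH/0.01 M KH2PO4 56.5:43.5); mean of four animals.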

[2] = tested on: Rattus norvegicus; test: Recovery of steroid from cecum at 5 hr after administration of 7.5 mg of the compound; details: Caecum; method in brief: as §1
[3] = tested on: Rattus norvegicus; test: Recovery of steroid from small intestine at 3h after administration of 7.5 mg of the compound; method in brief: as §1
[4] = tested on: Rattus norvegicus; test: Recovery of steroid from small intestine at 4 hr after administration of 7.5 mg of the compound; method in brief: as §1
[5] = tested on: Rattus norvegicus; test: Recovery of steroid from cecum at 6 hr after administration of 7.5 mg of the compound; details: Caecum; method in brief: as §1
[6] = tested on: Rattus norvegicus; test: Recovery of steroid from small intestine at 5 hr after administration of 7.5 mg of the compound; method in brief: as §1
[7] = tested on: Rattus norvegicus; test: Recovery of steroid from cecum at 4 hr after administration of 7.5 mg of the compound; details: Caecum; method in brief: as §1
[8] = tested on: Rattus norvegicus; test: Recovery of steroid from cecum at 3h after administration of 7.5 mg of the compound; details: Caecum; method in brief: as §1
[9] = tested on: Rattus norvegicus; test: Recovery of glucoside from cecum at 5 hr after administration of 7.5 mg of the compound; details: Caecum; method in brief: as §1
[10] = tested on: Rattus norvegicus; test: Recovery of glucoside from small intestine at 5 hr after administration of 7.5 mg of the compound; method in brief: as §1
[11] = tested on: Rattus norvegicus; test: Recovery of glucoside from cecum at 6 hr after administration of 7.5 mg of the compound; details: Caecum; method in brief: as §1
[12] = tested on: Rattus norvegicus; test: Recovery of glucoside from cecum at 3h after administration of 7.5 mg of the compound; details: Caecum; method in brief: as §1
[13] = tested on: Rattus norvegicus; test: Recovery of glucoside from small intestine at 6 hr after administration of 7.5 mg of the compound; method in brief: as §1
[14] = tested on: Rattus norvegicus; test: Recovery of glucoside from cecum at 4 hr after administration of 7.5 mg of the compound; details: Caecum; method in brief: as §1
[15] = tested on: Rattus norvegicus; test: Recovery of glucoside from small intestine at 3h after administration of 7.5 mg of the compound; method in brief: as §1
[16] = tested on: Rattus norvegicus; test: Recovery of glucoside from small intestine at 4 hr after administration of 7.5 mg of the compound; method in brief: as §1
[17] = tested on: Rattus norvegicus; test: Recovery of glucoside from cecum at 3h after administration of 7.5 mg.; details: Caecum; method in brief: as §1

| SMILES | Recovery [1] | Recovery [2] | Recovery [3] | Recovery [4] | Recovery [5] | Recovery [6] | Recovery [7] | Recovery [8] | Recovery [9] | Recovery [10] | Recovery [11] | Recovery [12] | Recovery [13] | Recovery [14] | Recovery [15] | Recovery [16] | Recovery [17] |
| --- | --- | --- | --- | --- | --- | --- | --- | --- | --- | --- | --- | --- | --- | --- | --- | --- | --- |
| C[C@@H]1C[C@H]2[C@@H]3CCC4=CC(=O)C=C[C@]4(C)[C@@]3(F)[C@@H](O)C[C@]2(C)[C@@]1(O)C(=O)CO | 0.18 mg | 2.24 mg | 0.13 mg | 0.11 mg | 1.66 mg | 0.12 mg | 0.05 mg | 0.09 mg | – | – | – | – | – | – | – | – | – |
| C[C@]12C=CC(=O)C=C1CC[C@@H]1[C@@H]2C(O)C[C@@]2(C)[C@H]1CC[C@]2(O)C(=O)CO[C@@H]1O[C@H](CO)[C@@H](O)[C@H](O)[C@H]1O (some centres not stated) | – | – | – | – | – | – | – | – | 0 mg | 0.19 mg | 0.06 mg | 0 mg | 0.18 mg | 0 mg | 1.57 mg | 1.73 mg | – |
| C[C@@H]1CC2C3CCC4=CC(=O)C=CC4(C)[C@@]3(F)C(O)CC2(C)[C@@]1(O)C(=O)CO[C@@H]1O[C@H](CO)[C@@H](O)[C@H](O)[C@H]1O (some centres not stated) | – | – | – | – | – | – | – | – | 0.23 mg | 0.24 mg | 0.04 mg | – | 0.94 mg | 0.02 mg | 5.61 mg | 5 mg | 0.21 mg |
| C[C@]12C=CC(=O)C=C1CC[C@@H]1[C@@H]2[C@@H](O)C[C@@]2(C)[C@H]1CC[C@]2(O)C(=O)CO | 0.03 mg | 0.57 mg | 0.3 mg | 0.18 mg | 0.29 mg | 0.09 mg | 0 mg | 0 mg | – | – | – | – | – | – | – | – | – |
